Measured values as given in publication PMC12828150 (Acta Pharmaceutica Sinica. B, 2025).

Assays:
HepG2 = test: Antiproliferative activity, HepG2 cells; format: cell-based; conditions: read-out: HepG2 IC50
How it was run: (§1)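 Cells seeded at 1000 per well in RPMI-1640 with 10% FBS and left 24 h before adding diluted test compound. After 96 h exposure, viability was read by CellTiter-Glo luminescence. Readings were normalised as % of untreated cells and IC50 derived. n = 3, values averaged.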

HeLa = test: Antiproliferative activity, HeLa cells; format: cell-based; conditions: read-out: HeLa IC50
How it was run: as §1

IC50 (HepG2): 24 nM
IC50 (HeLa): 17 nM
Structure (SMILES): CN1CCC(NC2CCc3[nH]c4c(C(N)=O)ccc(-c5ccccc5Cl)c4c3C2)CC1 (centres unmarked) [WJ0909]
